Assays:
[1] = Stability of PI-103BE; assay type: in vitro ADME; conditions: species found after treatment with PI-103BE (9); for Fraction in culture medium: all time points
[2] = Single dose pharmacokinetics in mice, intraperitoneal injection; assay type: in vivo
[3] = tested on: panel of cancer cell lines; assay: In vitro antiproliferative activity, panel of six cancer cell lines; assay type: cell-based, human; conditions: IC50 ratio across A549, MDA-MB-231, HeLa, 22Rv1, PC-3, SKOV-3
Method in brief: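 Cells plated at 50,000 per well in DMEM with 5% FBS and exposed for 4 days to test compound at 6 doses. DMSO served as vehicle control and the parent inhibitor as positive control. Cells were counted on a Coulter counter. Survival ratio is treated over vehicle cell number, and IC50 is taken from dose-response curves. Run in triplicate, mean ± SD.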

[4] = Single dose pharmacokinetics in mice, oral gavage; assay type: in vivo; conditions: single oral dose 10 mg/kg
Method in brief: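 Female ovariectomized Nu/Nu mice, 4–6 weeks old (n = 5), received a single 10 mg/kg dose by gavage in 5% DMSO/40% PEG 400/55% saline. Orbital-sinus blood was drawn at 0.5, 1, 3, 8 and 24 h, with one sampling per group, into EDTA. Plasma was separated at 4 °C and frozen at −80 °C. Drug and metabolites were quantified by C18 UHPLC–MS (formic acid water/acetonitrile gradient).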

[5] = tested on: human lung carcinoma A549; assay: In vitro antiproliferative assay; assay type: cell-based; conditions: Fig. 5
Method in brief: (§1)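 Cells seeded at 50,000 per well in DMEM with 5% FBS. Exposed for 4 days to test compound at 6 concentrations, with DMSO vehicle and a reference compound as positive control. Cell numbers counted on a Coulter counter. Survival ratio is treated over vehicle cell number. IC50 taken from dose-response curves. Run in triplicate, mean ± SD.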

[6] = tested on: human breast adenocarcinoma MDA-MB-231; assay: In vitro antiproliferative assay; assay type: cell-based; conditions: Fig. 5
Method in brief: as §1

[7] = tested on: human prostate carcinoma 22Rv1; assay: In vitro antiproliferative assay; assay type: cell-based; conditions: Fig. 5
Method in brief: as §1

[8] = tested on: human cervical cancer HeLa; assay: In vitro antiproliferative assay; assay type: cell-based; conditions: Fig. 5
Method in brief: as §1

SMILES	Fraction of total drug content in cell culture media ([1]; 0.5 h) [%]	Fraction of total drug content in cell culture media ([1]; 1 h) [%]	Concentration in cell culture media ([1]; 3 h) [nM]	Fraction of total drug content in cell culture media ([1]; 3 h) [%]	Concentration in cell culture media ([1]; 8 h) [nM]	Fraction of total drug content in cell culture media ([1]; 8 h) [%]	Concentration in cell culture media ([1]; 24 h) [nM]	Fraction of total drug content in cell culture media ([1]; 24 h) [%]	PI-103BE in plasma ([2]; 10 mg/kg IP of labelled compound, analyte PI-103BE)	Times less potent than PI-103 (7) [3]	Fraction in culture medium [1] [%]	Oral bioavailability [4]	Peak plasma concentration of PI-103, times lower than after i.p. PI-103BE ([2]; 10 mg/kg IP, 7-treated vs PI-103BE-treated) [times]	Antiproliferative activity [5]	Antiproliferative activity [6]	Antiproliferative activity [7]	Antiproliferative activity [8]
CC1(C)OB(c2cccc(-c3nc(N4CCOCC4)c4oc5ncccc5c4n3)c2)OC1(C)C [PI-103BE (9), 4-Morpholino-2-(3-(4,4,5,5-tetramethyl-1,3,2-dioxaborolan-2-yl)phenyl)pyrido[3′,2′:4,5] furo[3,2-d]pyrimidine]	1.61	0.32	0	0	0	0	0	0	no PI-103BE was detected in plasma	3 ~ 24 times	–	–	–	–	–	–	–
Oc1cccc(-c2nc(N3CCOCC3)c3oc4ncccc4c3n2)c1 [PI-103 (7), 3-(4-Morpholinopyrido[3′,2′:4,5]furo[3,2-d]pyrimidin-2-yl)phenol, reference compound]	2.02	2.52	–	3.30	–	3.27	–	3.81	–	–	< 4	no oral bioavailability	10	–	–	–	–
OB(O)c1cccc(-c2nc(N3CCOCC3)c3oc4ncccc4c3n2)c1 [PI-103BA (10), (3-(4-Morpholinopyrido[3′,2′:4,5]furo[3,2-d]pyrimidin-2-yl)phenyl)boronic acid]	97.95	–	–	96.70	–	96.73	–	96.19	–	–	> 95	–	–	dose dependent antiproliferative activities	dose dependent antiproliferative activities	dose dependent antiproliferative activities	dose dependent antiproliferative activities

Source: article PMC8570090 (Bioorganic & medicinal chemistry letters, 2020)
